Series [1] deals with Mus musculus. The series is described as follows: Antidepressant activity in ICR mouse assessed as decrease in immobility time at 40 mg/kg, po administrated for daily for 7 days measured 1 hr post last dose by tail suspension test relative to control. It counts as functional. Set-up: scale not given: the % may be the effect or the level left. In short, it runs like this:
(§1)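 Male ICR mice given oral doses once daily for 7 days (10, 20, 40 mg/kg/day); immobility time recorded in tail suspension test versus control group.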

Series [2] has as its system Mus musculus. Put plainly: Antidepressant activity in orally dosed ICR mouse assessed as decrease in immobility time measured 1 hr post last dose by tail suspension test. It counts as functional, organism-based. In short, it runs like this:
as §1

Series [3] relates to Mus musculus. Put plainly: Antidepressant activity in ICR mouse assessed as decrease in immobility time at 20 mg/kg, po administrated for daily for 7 days measured 1 hr post last dose by forced swim test relative to control. It counts as functional. Set-up: scale not given: the % may be the effect or the level left. The procedure, abridged:
(§2)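 Male ICR mice dosed orally once daily for 7 days at 10, 20 or 40 mg/kg/day; immobility time scored in forced swim test against vehicle group; n = 10 per group, mean ± SEM.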

In series [4] the target is T1, 5-hydroxytryptamine receptor 7 (Homo sapiens, UniProt P34969). It counts as functional.
T1 sequence (P34969 whole entry): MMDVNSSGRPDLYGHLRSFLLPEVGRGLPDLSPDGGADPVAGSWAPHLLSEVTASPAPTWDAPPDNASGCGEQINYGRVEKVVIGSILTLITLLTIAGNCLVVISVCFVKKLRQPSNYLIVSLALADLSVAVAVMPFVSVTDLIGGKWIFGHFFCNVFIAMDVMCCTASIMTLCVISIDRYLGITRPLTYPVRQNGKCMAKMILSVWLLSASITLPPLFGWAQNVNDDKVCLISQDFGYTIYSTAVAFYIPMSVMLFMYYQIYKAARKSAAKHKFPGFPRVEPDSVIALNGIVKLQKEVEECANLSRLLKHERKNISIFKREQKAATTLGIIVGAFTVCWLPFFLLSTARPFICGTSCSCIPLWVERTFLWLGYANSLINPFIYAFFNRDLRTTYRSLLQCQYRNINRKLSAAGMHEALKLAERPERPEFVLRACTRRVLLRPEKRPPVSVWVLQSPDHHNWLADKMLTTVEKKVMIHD
The test system of series [5] is Mus musculus. The series is described as follows: Antidepressant activity in ICR mouse assessed as decrease in immobility time at 20 mg/kg, po administrated for daily for 7 days measured 1 hr post last dose by tail suspension test relative to control. Set-up: scale not given: the % may be the effect or the level left. It counts as functional. In short, it runs like this: as §1

Series [6] in a line: Half life in human liver microsomes at 1 uM in presence of NADPH generating system measured for 10 to 90 mins by LC-MS/MS analysis. It counts as ADME, Microsome. In short, it runs like this:
(§3)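 Human liver microsomes; metabolic stability as half-life (min) and clearance (μL/min/mg).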

The target of series [7] is T2, 5-hydroxytryptamine receptor 1A (Homo sapiens, UniProt P08908).
T2 sequence (P08908 whole entry): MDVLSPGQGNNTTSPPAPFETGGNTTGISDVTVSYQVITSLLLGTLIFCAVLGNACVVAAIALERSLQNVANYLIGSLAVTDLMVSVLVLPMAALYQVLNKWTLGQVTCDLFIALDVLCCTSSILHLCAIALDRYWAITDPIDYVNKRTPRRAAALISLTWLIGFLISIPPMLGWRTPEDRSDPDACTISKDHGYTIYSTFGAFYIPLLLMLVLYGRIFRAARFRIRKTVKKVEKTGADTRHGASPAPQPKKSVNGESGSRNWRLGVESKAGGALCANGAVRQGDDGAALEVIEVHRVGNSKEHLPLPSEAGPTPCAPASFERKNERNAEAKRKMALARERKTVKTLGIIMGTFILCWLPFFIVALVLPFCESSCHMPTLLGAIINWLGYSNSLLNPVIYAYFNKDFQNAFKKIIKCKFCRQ
Put plainly: Agonist activity at human recombinant 5HT1A receptor (unknown origin) stably expressed in CHO-K1 incubated for 30 mins by [35S]GTPgammaS binding assay. It counts as functional.

Series [8] deals with Mus musculus. Put plainly: Antidepressant activity in ICR mouse assessed as decrease in immobility time at 10 mg/kg, po administrated for daily for 7 days measured 1 hr post last dose by forced swim test relative to control. Set-up: scale not given: the % may be the effect or the level left. It counts as functional. The procedure, abridged:
as §2

Series [9] has as its target Sodium-dependent serotonin transporter (Rattus norvegicus, UniProt P31652). The series is described as follows: Inhibition of rat synaptosomes 5HT transporter assessed as reduction in [3H]serotonin reuptake incubated for 15 mins by scintillation counting method. It counts as subcellular.
Series [10] is described as follows: Clearance in rat liver microsomes at 1 uM in presence of NADPH generating system measured for 10 to 90 mins by LC-MS/MS analysis. It counts as ADME, Microsome. In short, it runs like this:
(§4)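 Rat liver microsomes; stability expressed as t1/2 (min) and intrinsic clearance (μL/min/mg).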

The test system of series [11] is Mus musculus. Put plainly: Antidepressant activity in ICR mouse assessed as decrease in immobility time at 40 mg/kg, po administrated for daily for 7 days measured 1 hr post last dose by forced swim test relative to control. It counts as functional. Set-up: scale not given: the % may be the effect or the level left. The procedure, abridged: as §2
The nature of series [12]: Half life in rat liver microsomes at 1 uM in presence of NADPH generating system measured for 10 to 90 mins by LC-MS/MS analysis. It counts as ADME, Microsome. The procedure, abridged:
as §4

Series [13] in a line: Clearance in human liver microsomes at 1 uM in presence of NADPH generating system measured for 10 to 90 mins by LC-MS/MS analysis. It counts as ADME, Microsome. The procedure, abridged: as §3
The test system of series [14] is Mus musculus. The series is described as follows: Antidepressant activity in ICR mouse assessed as decrease in immobility time at 10 mg/kg, po administrated for daily for 7 days measured 1 hr post last dose by tail suspension test relative to control. It counts as functional. Set-up: scale not given: the % may be the effect or the level left. In short, it runs like this:
as §1

Series [15] relates to Mus musculus. Put plainly: Antidepressant activity in orally dosed ICR mouse assessed as decrease in immobility time measured 1 hr post last dose by forced swim test. It counts as functional, organism-based. In short, it runs like this:
as §2

Series [16] has as its target T1, 5-hydroxytryptamine receptor 7. The series is described as follows: Displacement of [3H]-LSD from 5HT7 receptor (unknown origin) expressed in CHO cell membranes at 10 uM incubated for 120 mins by scintillation counting method relative to control. The procedure, abridged: (§5)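 Single-concentration screen at 10 μM, reported as percent inhibition; 5-HT1A by [3H]-8-OH-DPAT displacement from HEK-293 membrane homogenates, 5-HT7 by [3H]-LSD displacement from CHO membrane homogenates, SERT by [3H]-5-HT uptake into rat brain synaptosomes.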

The target in series [17] is T3, 5-hydroxytryptamine receptor 1A (Homo sapiens) (UniProt P08908).
T3 sequence (whole entry): T2 sequence (P08908 whole entry)
Put plainly: Displacement of [3H]-8-OH-DPAT from 5HT1A receptor (unknown origin) expressed in HEK293 cells membranes at 10 uM incubated for 60 mins by scintillation counting method relative to control. It counts as cell membranes. In short, it runs like this:
as §5

The target in series [18] is T2, 5-hydroxytryptamine receptor 1A. The series is described as follows: Displacement of [3H]-8-OH-DPAT from 5HT1A receptor (unknown origin) expressed in HEK293 cells membranes incubated for 60 mins by scintillation counting method. It counts as cell membranes.
For series [19], the target named is T1, 5-hydroxytryptamine receptor 7. Put plainly: Displacement of [3H]-LSD from 5HT7 receptor (unknown origin) expressed in CHO cell membranes incubated for 120 mins by scintillation counting method.
Series [20] addresses Sodium-dependent serotonin transporter (Rattus norvegicus) (UniProt P31652). Put plainly: Inhibition of rat synaptosomes 5HT transporter assessed as reduction in [3H]serotonin reuptake at 10 uM incubated for 15 mins by scintillation counting method relative to control. It counts as subcellular. In short, it runs like this: as §5

Results on 18 compounds are retold here after ChEMBL document CHEMBL4406867, “Synthesis and antidepressant effect of novel aralkyl piperazine and piperidine derivatives targeting SSRI/5-HT1A/5-HT7” (Bioorg Med Chem Lett, 2019).

pEC50, pIC50, pKi: −log10 of the molar value.

Sequence of Sodium-dependent serotonin transporter (P31652 whole entry): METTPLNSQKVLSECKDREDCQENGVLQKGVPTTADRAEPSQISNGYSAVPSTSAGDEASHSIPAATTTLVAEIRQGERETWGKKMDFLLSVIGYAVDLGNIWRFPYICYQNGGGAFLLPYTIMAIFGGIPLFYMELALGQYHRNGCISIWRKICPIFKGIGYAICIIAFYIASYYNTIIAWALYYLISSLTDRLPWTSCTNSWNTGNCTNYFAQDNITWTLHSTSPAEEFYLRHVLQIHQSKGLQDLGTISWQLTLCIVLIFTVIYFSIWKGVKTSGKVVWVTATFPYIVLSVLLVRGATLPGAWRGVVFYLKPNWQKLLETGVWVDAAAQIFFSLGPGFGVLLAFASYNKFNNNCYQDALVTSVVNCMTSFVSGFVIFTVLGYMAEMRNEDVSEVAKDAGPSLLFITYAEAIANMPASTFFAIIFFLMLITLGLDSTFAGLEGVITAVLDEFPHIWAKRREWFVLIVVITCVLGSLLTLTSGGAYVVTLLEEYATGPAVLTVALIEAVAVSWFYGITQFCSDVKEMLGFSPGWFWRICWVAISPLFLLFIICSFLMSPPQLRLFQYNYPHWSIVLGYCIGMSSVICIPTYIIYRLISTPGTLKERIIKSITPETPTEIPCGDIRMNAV
Sequence of Sodium-dependent serotonin transporter (Rattus norvegicus) (P31652 whole entry): as above

With `Fc1ccc(C2CCN(CCCc3c[nH]c4ccc(F)cc34)CC2)c(-c2ccccc2)c1`, the Activity was 43% in the series on Mus musculus [1]; “Dose-dependent effect” in the series on Mus musculus [2]; 47% in the series on Mus musculus [3]; 35% in the series with Mus musculus [5]; 29% in the series on Mus musculus [8]; 43% in the series on Mus musculus [11]. The Activity in the series on Mus musculus [14] was 28%; with Mus musculus [15], “Dose-dependent effect”. Moreover, the pIC50 is 6.19 in series [4] and 7.85 in series [9]. In addition, the half-life at 1 µM in series [6] was determined as 49.9 min; in series [12], 48.6 min. Further, in [7], the negative-log EC50 (pEC50) is 5.93. Besides, the CLH came out at 28.5 µL/min/mg in series [10] and 27.8 µL/min/mg in series [13].

Consider `Fc1ccc2[nH]cc(CCCCN3CCN(c4nsc5ccccc45)CC3)c2c1`, for which the inhibition in series [16] turned out to be 98.5%; in [17], 101%. Further, in [9], the pIC50 is 8.15. The CLH in series [10] worked out at 403 µL/min/mg. Further, in series [12], the half-life at 1 µM is 3.4 min.

On to `Fc1ccc2[nH]cc(CCCN3CCN(c4nsc5ccccc45)CC3)c2c1`, for which the values for the pKi in [18] and in [19] were 8.80 and 8.66, respectively. Besides, the negative logarithm of the IC50 (pIC50) in series [9] was 8.96. Besides, in [10], the CLH amounted to 397 µL/min/mg. Moreover, the half-life at 1 µM in series [12] was 3.5 min.

For the compound `Fc1ccc(N2CCN(CCCc3c[nH]c4ccc(F)cc34)CC2)c(-c2cccs2)c1`, the pKi in series [18] was 7.42; in series [19], 7.96. The pIC50 in series [9] was 7.68.

As to `Fc1ccc(N2CCN(CCCc3c[nH]c4ccc(F)cc34)CC2)c(-c2cn[nH]c2)c1`, the pKi in [18] was 8.20; in series [19] it was 9.05. In addition, the pIC50 in [9] is 8.89. Besides, the CLH in series [10] came out at 192 µL/min/mg. Besides, the half-life at 1 µM in series [12] came to 7.2 min.

For `Fc1ccc(C2CCN(CCCc3c[nH]c4ccc(F)cc34)CC2)c(-c2ccsc2)c1`, the pIC50 in [9] was 7.85. Besides, the CLH in [10] was 75.6 µL/min/mg. Also, the half-life at 1 µM in [12] was 18.3 min.

With `N#Cc1ccc2[nH]cc(CCCCN3CCN(c4ccc5oc(C(N)=O)cc5c4)CC3)c2c1` [VILAZODONE], the Activity with Mus musculus [1] came out at 60%. The pKi in series [19] is 5.41. For the same compound, the figures for the half-life at 1 µM in series [6] and in series [12] were 53.3 min and 28.5 min, respectively. The CLH was found to be 48.6 µL/min/mg in series [10] and 26 µL/min/mg in series [13].

Regarding `Fc1ccc2c(C3CCN(CCCc4c[nH]c5ccc(F)cc45)CC3)noc2c1`, the figures for the inhibition in [16] and in series [17] were 99.8% and 101%, respectively. In addition, the negative-log IC50 (pIC50) in [9] was 9.04. Moreover, the CLH in [10] is 301 µL/min/mg. The half-life at 1 µM in [12] came to 4.6 min.

For `Cc1ccc(Sc2ccccc2N2CCNCC2)c(C)c1` [VORTIOXETINE], the half-life at 1 µM in series [6] came out at 214 min. The CLH in series [10] worked out at 153 µL/min/mg; in series [13] it was 6.47 µL/min/mg. In addition, in the series on Mus musculus [11], the Activity was found to be 35%.

As for `Fc1ccc(N2CCN(CCCc3c[nH]c4ccc(F)cc34)CC2)c(-c2cccnc2)c1`, the inhibition in series [16] was 100%; in series [20], 104%; in series [17] it was 99.1%. For the same compound, the CLH in [10] was determined as 240 µL/min/mg. The half-life at 1 µM in series [12] was determined as 5.8 min.

Regarding `Fc1ccc2[nH]cc(CCN3CCN(c4nsc5ccccc45)CC3)c2c1`, the pKi in series [18] was 8.80; in series [19], 9.00. Also, the pIC50 in series [9] was 7.64. For the same compound, the CLH in series [10] stood at 452 µL/min/mg. For the same compound, the half-life at 1 µM in series [12] is 3.1 min.

For `COc1ccc2c(c1)[C@]13CCCC[C@@H]1[C@H](C2)N(C)CC3` [DEXTROMETHORPHAN], the half-life at 1 µM in series [6] is 44.7 min. The CLH in series [13] was found to be 31 µL/min/mg.

As for `Fc1ccc(N2CCN(CCCc3c[nH]c4ccc(F)cc34)CC2)c(-c2cc[nH]c2)c1`, the inhibition in [16] was found to be 99.1%; in [20], 78.9%; in [17] it was 97.4%.

Turning to `COc1ccc2[nH]c([S+]([O-])Cc3ncc(C)c(OC)c3C)nc2c1` (stereo not given) [OMEPRAZOLE], in series [10], the CLH is 163 µL/min/mg.

Turning to `Fc1ccc(N2CCN(CCCc3c[nH]c4ccc(F)cc34)CC2)c(-c2cncnc2)c1`, the inhibition worked out at 90.9% in series [16], 102% in series [20] and 98.8% in [17]. The CLH in [10] is 209 µL/min/mg. In [12], the half-life at 1 µM is 6.6 min.

Consider `Fc1ccc(N2CCN(CCCc3c[nH]c4ccc(F)cc34)CC2)c(-c2ccsc2)c1`, for which the values for the negative logarithm of the Ki (pKi) in series [18] and in series [19] were 8.08 and 8.70, respectively. Also, the negative logarithm of the IC50 (pIC50) in series [9] was 8.40. Also, in [10], the CLH turned out to be 56.5 µL/min/mg. Besides, in series [12], the half-life at 1 µM worked out at 24.5 min.

Turning to `Fc1ccc(N2CCN(CCCc3c[nH]c4ccc(F)cc34)CC2)c(-c2ccoc2)c1`, the pKi in series [18] was 7.82; in series [19], 7.96. Moreover, in [9], the negative-log IC50 (pIC50) is 8.52. For the same compound, the CLH in [10] was found to be 134 µL/min/mg. Further, the half-life at 1 µM in [12] came to 10.3 min.

In the case of `Cn1cc(-c2cc(F)ccc2N2CCN(CCCc3c[nH]c4ccc(F)cc34)CC2)cn1`, the negative logarithm of the IC50 (pIC50) in series [9] was 8.57. Moreover, the CLH in [10] was 146 µL/min/mg. For the same compound, in series [12], the half-life at 1 µM came to 9.5 min.
